Assay [1] is described as follows: Ratio of cellular uptake in CHO cells to that of CHO-MG cells at 10 uM. In kind it is functional.
Assay [2] relates to CHO. Kind of assay: Cellular uptake of conjugates in CHO cells at a concentration of 1.25 uM (+/-15% SEM). The class given is functional, cell-based. The settings on record: Cricetulus griseus. The essentials: (§1)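 Conjugates added 24 h after seeding (1 × 10^5 cells/mL, RPMI 1640 with 10% FCS and 2 mM aminoguanidine; proline added for CHO-MG) and left for 24 h. Cells were washed in 0.14 M NaCl, sonicated in 0.2 N HClO4/2 M NaCl and held 16 h at 4 °C. Conjugate in the supernatant was measured by fluorimetry against standards and expressed per mg protein (Folin). Mean of three determinations (±15%).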

Assay [3] deals with L1210. Nature of the assay: In vitro 50% cell growth inhibition by the compound in L1210 cells with 5 mM DFMO addition. The class given is functional, cell-based. The settings on record: Mus musculus. In outline:
(§2)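 L1210 cells were seeded at 5 × 10^4 cells/mL, and conjugate plus 5 mM DFMO were added at seeding with 2 mM aminoguanidine present. After 48 h, growth was read by MTT at 540 nm relative to DFMO-only controls.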

The test system of assay [4] is CHO. Nature of the assay: In vitro 50% cell growth inhibition by the compound in CHO cells. The class given is functional, cell-based. Particulars: Cricetulus griseus. In outline:
(§3)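 CHO or CHO-MG cells were trypsinized and plated singly at 2 × 10^3 cells/mL in RPMI 1640/10% FCS with 2 mM aminoguanidine (proline for CHO-MG). Conjugates were added after overnight incubation, with 48 h exposure. Growth was read by MTT formazan absorbance at 540 nm relative to untreated controls. The value is the concentration giving 25% or 50% growth inhibition.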

The subject of assay [5] is L1210. Nature of the assay: In vitro 50% cell growth inhibition by the compound in L1210 cells. The class given is functional, cell-based. Particulars: Mus musculus. In outline:
(§4)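 L1210 cells were seeded at 5 × 10^4 cells/mL with conjugate added at seeding, in medium with 2 mM aminoguanidine, for 48 h exposure. Growth was measured by MTT absorbance at 540 nm relative to untreated controls.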

The subject of assay [6] is L1210. Kind of assay: In vitro 25% cell growth inhibition by the compound in L1210 cells with 5 mM DFMO addition. The settings on record: Mus musculus. In kind it is functional. In outline: as §2
The subject of assay [7] is CHO-MG. Nature of the assay: In vitro 50% cell growth inhibition by the compound in CHO-MG cells. The class given is functional, cell-based. Particulars: Cricetulus griseus. The essentials:
as §3

The test system of assay [8] is L1210. Nature of the assay: Cellular uptake of conjugates in L1210 cells (control) at a concentration of 10 uM (+/-15% SEM). In kind it is functional, cell-based. Particulars: Mus musculus. The essentials:
(§5)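 L1210 cells were seeded at 2 × 10^5 cells/mL with conjugate added at seeding, in medium containing 2 mM aminoguanidine, and cultured 24 h. Washed cells were extracted in 0.2 N HClO4/2 M NaCl for 16 h at 4 °C. Intracellular conjugate was quantified by fluorimetry and expressed as nmol/mg protein. Mean of three determinations (±15%).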

A short description of assay [9]: Ratio of cellular uptake in CHO cells to that of CHO-MG cells at 1.25 uM. The class given is functional.
Assay [10] has as its system L1210. Nature of the assay: Inhibition of [14C]SPD uptake by the compound in 5 min initial rate transport assay in L1210 cells. In kind it is functional, cell-based, Mus musculus.
Assay [11] relates to CHO. Kind of assay: Cellular uptake of conjugates in CHO cells at a concentration of 10 uM (+/-15% SEM). The settings on record: Cricetulus griseus. In kind it is functional, cell-based. The essentials:
as §1

Assay [12] concerns CHO-MG. Nature of the assay: Cellular uptake of conjugates in CHO-MG cells at a concentration of 10 uM (+/-15% SEM). In kind it is functional, cell-based. The settings on record: Cricetulus griseus. The essentials:
as §1

In the next assay the test system is Nucleic Acid. Kind of assay: Drug concentration required to produce 50% inhibition of fluorescence bound ethidium to CT-DNA (1.26:1) (+/-SEM 5%). In kind it is functional. The settings on record: Bos taurus. In outline:
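Ethidium displacement: 1 μM CT-DNA with 1.26 μM ethidium bromide; conjugate stock added serially. Fluorescence was read at excitation 546 nm and emission 595 nm. The value is the conjugate concentration cutting DNA-bound ethidium fluorescence by 50%. Mean of three determinations (±5%).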

For assay [13], the system named is CHO-MG. Nature of the assay: Cellular uptake of conjugates in CHO-MG cells at a concentration of 1.25 uM (+/-15% SEM). The class given is functional, cell-based. The essentials: as §1
In assay [14] the test system is L1210. Kind of assay: Cellular uptake of conjugates in L1210 cells pretreated with 5 mM DFMO at a concentration of 10 uM (+/-15% SEM). In kind it is functional, cell-based. Particulars: Mus musculus. In outline: (§6)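 L1210 cells were seeded at 10^5 cells/mL in medium with 5 mM DFMO, and conjugates were added 24 h later. Cells were harvested after a further 24 h, extracted in 0.2 N HClO4/2 M NaCl and assayed by fluorimetry, expressed per mg protein. Mean of three determinations (±15%).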

In assay [15] the test system is L1210. Kind of assay: In vitro 25% cell growth inhibition by the compound in L1210 cells. The class given is functional. Particulars: Mus musculus. The essentials:
as §4

Assay [16] is described as follows: Ratio of cellular uptake in CHO cells to that of CHO-MG cells. In kind it is functional.
Assay [17] deals with L1210. Nature of the assay: Cellular uptake of conjugates in L1210 cells (control) at a concentration of 2 uM (+/-15% SEM). The class given is functional, cell-based. Particulars: Mus musculus. In outline:
as §5

Assay [18] concerns L1210. Nature of the assay: Cellular uptake of conjugates in L1210 cells pretreated with 5 mM DFMO at a concentration of 2 uM (+/-15% SEM). The class given is functional, cell-based. The settings on record: Mus musculus. The essentials:
as §6

Assay [19] deals with CHO-MG. Kind of assay: Cellular uptake of conjugates in CHO-MG cells at a concentration of 0.5 uM (+/-15% SEM). The settings on record: Cricetulus griseus. The class given is functional, cell-based. The essentials: as §1
Assay [20] has as its system CHO. Nature of the assay: Cellular uptake of conjugates in CHO cells at a concentration of 0.5 uM (+/-15% SEM). In kind it is functional, cell-based. The settings on record: Cricetulus griseus. In outline: as §1

As to `Cl.NCCCNCCCCNCCCNCCCCNC(=O)c1c2ccccc2nc2ccccc12`, the values for the Ratio in assay [1] and in assay [9] were 1.1 and 1.4, respectively. In addition, the Uptake (nM (mg of protein)-1) in the assay with CHO [2] worked out at 0.018; in the assay with L1210 [8], 0.561; in the assay with CHO [11], 0.183; in the assay on CHO-MG [12] it was 0.172; in the assay on CHO-MG [13] it was 0.013; in the assay on L1210 [14], 0.85. In addition, the IC50 in the assay on L1210 [3] came to 2200 nM; in the assay with CHO [4], 17000 nM; in the assay with L1210 [5], 18000 nM; in the assay on CHO-MG [7] it was 21000 nM. In addition, the IC25 with L1210 [6] turned out to be 160 nM; in the assay with L1210 [15] it was 10000 nM. In addition, in the assay with L1210 [10], the Ki was 83 nM. In the assay on Nucleic Acid, the Concentration for 50% ethidium displacement from DNA (C50) was 120 nM.
The compound `NCCCNCCCCNCCCN` displayed a CC50 in the assay with Nucleic Acid of 6800 nM.
With `Cl.NCCCNCCCCNCCCNCCCCCNc1c2ccccc2nc2ccccc12`, the Ratio in [16] came out at 3.4. In addition, the IC50 worked out at 700 nM in the assay on L1210 [3], 1000 nM with CHO [4], 1400 nM in the assay on L1210 [5] and 4000 nM in the assay on CHO-MG [7]. Further, the 25% effect concentration (IC25) came to 200 nM in the assay with L1210 [6] and 400 nM in the assay with L1210 [15]. The compound further registered a Ki in the assay with L1210 [10] of 135 nM. The Uptake (nM (mg of protein)-1) in the assay on L1210 [17] amounted to 0.51; in the assay on L1210 [18] it was 1.06; with CHO-MG [19] it was 0.061; with CHO [20], 0.21. The compound also had a Concentration for 50% ethidium displacement from DNA (C50) in the assay with Nucleic Acid of 110 nM.

The IC50 is the point on the concentration scale where inhibition reaches its midpoint. As usually defined, the IC25 is the concentration at which the effect reaches the 25% level. High values mean a need for much substance, low ones an effect from little substance. As usually defined, the Ki is a dissociation constant, usually derived from enzyme kinetics or from competition with a known ligand. A high value points to a looser hold on the target.
